Data taken from PMC3838623 (Journal of Pharmaceutical Sciences, 2013).
Read-outs that look alike come from different tables or passages of the source.

Experiments:
[1] = test system: plasma proteins; conditions: cited from earlier work
[2] = test system: plasma proteins; conditions: liraglutide concentration 10^2 pM, cited from earlier work
[3] = cited from earlier work
[4] = test system: plasma proteins (human plasma); test: Reiterated stepwise equilibrium dialysis, plasma protein binding; format: in vitro ADME; conditions: two-sided ANOVA
Method in brief: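 Human plasma spiked with test compound (final 10^6, 10^4 or 10^2 pM) was placed in a 1.0 mL dialysis sac inside a buffer chamber pre-coated with compound-containing buffer. Compound was present in both chambers at inner–outer ratios of 100:1 or 50:1. Dialysis ran 4–5 h at 37 ± 2°C with slow rotation, in triplicate, with radioactivity counting. % bound relative to pre-incubation; mean (SD) analysed by two-sided ANOVA for gender and concentration.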

Row | Substance | plasma protein binding [1] | mean (SD) unbound percentage ([2]; healthy subjects) | mean (SD) unbound percentage ([2]; subjects with mild hepatic impairment) | plasma half-life [3] | liraglutide pharmacokinetics in renal impairment ([3]; subjects with mild-to-severe renal impairment versus healthy subjects) | estimated difference in protein binding, 10^2 pM compared with 10^4 pM ([4]; p = 0.581) | estimated difference in protein-bound liraglutide, females vs. males ([4]; p = 0.593)
1 | exenatide: GLP-1 receptor agonist with shorter duration of action, twice-daily administration | does not demonstrate significant levels of plasma protein binding | – | – | – | – | – | –
2 | liraglutide | – | 0.53% (0.46) | 0.59% (0.61) | approximately 13 h | not altered | 0.05% | −0.18%
